Results from ChEMBL document CHEMBL1129738, “3-Aryl-1,2-diacetamidopropane derivatives as novel and potent NK-1 receptor antagonists” (J Med Chem, 1996).

Experiments:
Substance-P receptor [1] = molecular target: Substance-P receptor (Homo sapiens, UniProt P25103); assay: Inhibitory activity against Tachykinin receptor 1 in human IM-9 cells using [125I]-labeled Boltan-Hunter substance P as radioligand; assay type: cell-based
Substance-P receptor [2] = molecular target: Substance-P receptor (Rattus norvegicus, UniProt P14600); assay: Inhibitory activity against Tachykinin receptor 1 in rat brain using [125I]-labeled Boltan-Hunter substance P as radioligand; assay type: tissue-based
Chain of Substance-P receptor (Rattus norvegicus, UniProt P14600) (P14600 whole entry): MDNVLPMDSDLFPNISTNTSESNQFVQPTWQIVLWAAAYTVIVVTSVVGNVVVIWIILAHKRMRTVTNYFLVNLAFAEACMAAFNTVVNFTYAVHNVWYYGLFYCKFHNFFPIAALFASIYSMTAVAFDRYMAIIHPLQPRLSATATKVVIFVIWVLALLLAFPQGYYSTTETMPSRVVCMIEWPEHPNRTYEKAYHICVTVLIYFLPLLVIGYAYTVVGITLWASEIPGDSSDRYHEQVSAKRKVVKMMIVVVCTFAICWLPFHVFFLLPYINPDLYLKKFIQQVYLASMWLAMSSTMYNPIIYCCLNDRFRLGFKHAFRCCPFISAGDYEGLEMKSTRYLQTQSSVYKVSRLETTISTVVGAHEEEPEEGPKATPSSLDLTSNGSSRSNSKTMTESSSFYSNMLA

Substance-P receptor [3] = molecular target: Substance-P receptor (Mus musculus, UniProt P30548); assay: Inhibitory activity against Tachykinin receptor 1 in mouse brain using [125I]-labeled Boltan-Hunter substance P as radioligand; assay type: tissue-based
Chain of Substance-P receptor (Mus musculus, UniProt P30548) (P30548 whole entry): as the sequence (P14600 whole entry) above, with M7V, I15T, V266I, E367D counted along it

Substance-P receptor [4] = molecular target: Substance-P receptor (Cavia porcellus, UniProt P30547); assay: Inhibitory activity against Tachykinin receptor 1 in guinea pig brain using [125I]-labeled Boltan-Hunter substance P as radioligand
Chain of Substance-P receptor (Cavia porcellus, UniProt P30547) (P30547 whole entry): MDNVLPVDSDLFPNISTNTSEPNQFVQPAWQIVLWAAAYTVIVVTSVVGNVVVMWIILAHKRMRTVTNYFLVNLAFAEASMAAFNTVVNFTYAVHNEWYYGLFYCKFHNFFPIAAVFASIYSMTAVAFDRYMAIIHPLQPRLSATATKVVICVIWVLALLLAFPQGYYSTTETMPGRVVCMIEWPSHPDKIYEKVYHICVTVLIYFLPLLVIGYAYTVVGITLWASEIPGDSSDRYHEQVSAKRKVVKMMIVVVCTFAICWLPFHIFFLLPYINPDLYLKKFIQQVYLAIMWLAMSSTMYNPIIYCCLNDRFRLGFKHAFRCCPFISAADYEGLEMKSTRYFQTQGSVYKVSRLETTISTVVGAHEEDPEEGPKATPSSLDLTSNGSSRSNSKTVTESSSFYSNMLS

Substance-K receptor = molecular target: T1, Substance-K receptor (Oryctolagus cuniculus, UniProt P79218); assay: Inhibition of neurokinin A induced contraction of rabbit pulmonary artery (RPA) tissue expressing Tachykinin receptor 2; assay type: functional, tissue-based; conditions: read-out: pA2 (converted)
T1 sequence (P79218 whole entry): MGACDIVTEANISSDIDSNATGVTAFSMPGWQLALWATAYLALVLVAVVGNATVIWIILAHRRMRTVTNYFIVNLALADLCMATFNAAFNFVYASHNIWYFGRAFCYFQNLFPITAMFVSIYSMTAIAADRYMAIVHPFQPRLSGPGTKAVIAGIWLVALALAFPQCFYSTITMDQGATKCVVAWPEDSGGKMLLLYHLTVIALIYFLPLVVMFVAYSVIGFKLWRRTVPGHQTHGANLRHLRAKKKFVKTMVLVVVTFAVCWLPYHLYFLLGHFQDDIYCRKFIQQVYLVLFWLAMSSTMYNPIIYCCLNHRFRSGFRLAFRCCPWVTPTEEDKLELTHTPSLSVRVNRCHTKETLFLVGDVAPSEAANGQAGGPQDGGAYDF

U11 MG = assay: In vitro inhibitory activity against P induced phosphatidyl inositol turnover in UC-11 MG Astrocytoma cells; assay type: functional, cell-based, Homo sapiens
Outline: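 Human UC-11 MG astrocytoma cells; inhibition of substance P-induced phosphatidylinositol turnover; Ki in nM; mean of two determinations.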

Neuromedin-K receptor = molecular target: T2, Neuromedin-K receptor (Rattus norvegicus, UniProt P16177); assay: Inhibition of neurokinin B induced contraction of rat portal vein (RPV) tissue expressing Tachykinin receptor 3; assay type: functional; conditions: read-out: pA2 (converted)
T2 sequence (P16177 whole entry): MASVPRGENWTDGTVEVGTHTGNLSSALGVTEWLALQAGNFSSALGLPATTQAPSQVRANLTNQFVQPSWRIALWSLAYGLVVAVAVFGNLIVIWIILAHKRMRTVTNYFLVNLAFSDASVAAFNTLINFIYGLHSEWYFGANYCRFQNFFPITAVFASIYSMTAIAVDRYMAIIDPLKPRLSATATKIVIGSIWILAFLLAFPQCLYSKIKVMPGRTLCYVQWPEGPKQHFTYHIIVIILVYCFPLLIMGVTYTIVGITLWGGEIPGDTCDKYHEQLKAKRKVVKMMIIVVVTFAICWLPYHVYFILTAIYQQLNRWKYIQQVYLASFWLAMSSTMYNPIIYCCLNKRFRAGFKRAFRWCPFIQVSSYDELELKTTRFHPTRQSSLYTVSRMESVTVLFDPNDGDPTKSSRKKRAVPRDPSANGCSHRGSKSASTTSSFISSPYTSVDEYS

U-373 MG (Homo sapiens) = assay: In vitro inhibitory activity against P induced IL-6 secretion in U-373 MG Astrocytoma cells

Chain of Substance-P receptor (Homo sapiens, UniProt P25103) (P25103 whole entry): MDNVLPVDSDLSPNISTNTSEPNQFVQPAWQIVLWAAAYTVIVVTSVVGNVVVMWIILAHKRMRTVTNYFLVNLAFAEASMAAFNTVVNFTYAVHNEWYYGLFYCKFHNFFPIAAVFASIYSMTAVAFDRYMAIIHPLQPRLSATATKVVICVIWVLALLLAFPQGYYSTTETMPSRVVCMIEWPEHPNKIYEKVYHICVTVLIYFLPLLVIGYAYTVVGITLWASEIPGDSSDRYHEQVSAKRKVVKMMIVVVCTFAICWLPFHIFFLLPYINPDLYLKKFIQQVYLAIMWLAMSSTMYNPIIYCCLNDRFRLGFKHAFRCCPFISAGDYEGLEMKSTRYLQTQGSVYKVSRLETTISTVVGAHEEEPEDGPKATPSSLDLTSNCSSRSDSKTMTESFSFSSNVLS

Row | Compound | IC50 (Substance-P receptor [1]) [nM] | other results
1 | COc1ccccc1CC(=N)N1C[C@@H]2C(=O)CCC(c3ccccc3)(c3ccccc3)[C@@H]2C1 | 30 | IC50 (Substance-P receptor [2]): 6.7 nM; IC50 (Substance-P receptor [3]): 8.7 nM; IC50 (Substance-P receptor [4]): 32 nM
2 | CC(=O)N(Cc1ccccc1Cl)C[C@H](Cc1c[nH]c2ccccc12)NC(=O)CN1CCC(N2CCCCC2)CC1 | 159 | –
3 | CC(=O)N(Cc1ccccc1)CC(Cc1c[nH]c2ccccc12)NC(=O)CN1CCN(c2ccccc2)CC1 (centres undefined) | 2.2 | –
4 | CC(=O)N(Cc1ccccc1[N+](=O)[O-])CC(Cc1c[nH]c2ccccc12)NC(=O)CN1CCN(c2ccccc2)CC1 (centres undefined) | 3 | –
5 | CCCCN(CC(Cc1c[nH]c2ccccc12)NC(=O)CN1CCN(c2ccccc2)CC1)C(C)=O (centres undefined) | 149 | –
6 | COc1ccc(CN(CC(Cc2c[nH]c3ccccc23)NC(=O)CN2CCN(c3ccccc3)CC2)C(C)=O)cc1 (centres undefined) | 2.5 | IC50 (Substance-P receptor [2]): 1100 nM
7 | COc1ccccc1CN(CC(Cc1csc2ccccc12)NC(=O)CN1CCN(c2ccccc2)CC1)C(C)=O (centres undefined) | 1.18 | –
8 | CNC(=O)N(Cc1ccccc1OC)CC(Cc1c[nH]c2ccccc12)NC(=O)CN1CCN(c2ccccc2)CC1 (centres undefined) | 3 | –
9 | CC(=O)N(Cc1ccccc1C(F)(F)F)CC(Cc1c[nH]c2ccccc12)NC(=O)CN1CCN(c2ccccc2)CC1 (centres undefined) | 3.2 | –
10 | COc1ccccc1CN(CC(Cc1c[nH]c2ccccc12)NC(=O)CN1CCC(c2ccccc2)CC1)C(C)=O (centres undefined) | 4.5 | –
11 | COc1ccccc1CN(CCNC(=O)CN1CCN(c2ccccc2)CC1)C(C)=O | > 5000 | –
12 | CSc1ccccc1CN(CC(Cc1c[nH]c2ccccc12)NC(=O)CN1CCN(c2ccccc2)CC1)C(C)=O (centres undefined) | 7.2 | –
13 | COc1ccccc1CN(CC(NC(=O)CN1CCN(c2ccccc2)CC1)C(C)C)C(C)=O (centres undefined) | > 5000 | –
14 | COc1ccccc1CN(CC(Cc1c[nH]c2ccccc12)NC(=O)CN1CCN(c2ccccc2)CC1)S(C)(=O)=O (centres undefined) | 4 | –
15 | COc1ccccc1CN(C[C@@H](Cc1c[nH]c2ccccc12)NC(=O)CN1CCN(C2CCCCC2)CC1)C(C)=O | 0.18 | IC50 (Substance-P receptor [2]): 1.5 nM; IC50 (Substance-P receptor [3]): 1.3 nM
16 | CC(=O)N(CC(Cc1c[nH]c2ccccc12)NC(=O)CN1CCN(c2ccccc2)CC1)c1ccccc1 (centres undefined) | > 5000 | –
17 | COc1ccccc1CN(CC(Cc1c[nH]c2ccccc12)NC(=O)CN1CCOCC1)C(C)=O (centres undefined) | 27 | –
18 | COc1ccccc1CN(CC(Cc1c[nH]c2ccccc12)NC(=O)CN1CCCCC1)C(C)=O (centres undefined) | 33 | –
19 | COc1ccccc1CN(CC(Cc1c[nH]c2ccccc12)NC(=O)CN1CCN(c2ccccc2)CC1)C(=O)CN(C)C (centres undefined) | 1.54 | IC50 (Substance-P receptor [2]): 480 nM; IC50 (Substance-P receptor [3]): 200 nM
20 | CCC(=O)N(Cc1ccccc1OC)CC(Cc1c[nH]c2ccccc12)NC(=O)CN1CCN(c2ccccc2)CC1 (centres undefined) | 0.81 | –
21 | COC(=O)CC(=O)N(Cc1ccccc1OC)CC(Cc1c[nH]c2ccccc12)NC(=O)CN1CCN(c2ccccc2)CC1 (centres undefined) | 1.28 | –
22 | COc1ccccc1CN(C[C@H](Cc1c[nH]c2ccccc12)NC(=O)CN1CCC(N2CCCCC2)CC1)C(C)=O | – | Kb (Substance-K receptor): 20000 nM; Ki (U11 MG): 5600 nM; Kb (Neuromedin-K receptor): 200 nM
23 | COc1ccccc1CN(CC(Cc1c[nH]c2ccccc12)NC(=O)CN1CC=C(c2ccccc2)CC1)C(C)=O (centres undefined) | 3.1 | –
24 | COc1ccccc1CN(C[C@@H](Cc1c[nH]c2ccccc12)NC(=O)CN1CCN(c2ccccc2)CC1)C(C)=O | – | Ki (U-373 MG (Homo sapiens)): 1.2 nM; Ki (U11 MG): 0.48 nM
25 | COc1ccccc1CN(CC(Cc1ccc2ccccc2c1)NC(=O)CN1CCN(c2ccccc2)CC1)C(C)=O (centres undefined) | 11 | –
26 | COc1ccccc1CN(C[C@H](Cc1c[nH]c2ccccc12)NC(=O)CN1CCN(c2ccccc2)CC1)C(C)=O | – | Kb (Substance-K receptor): 20000 nM; Ki (U-373 MG (Homo sapiens)): 3500 nM; Ki (U11 MG): 630 nM
27 | COc1ccccc1CN(CC(Cc1c[nH]c2ccccc12)NC(=O)CN1CCN(Cc2ccccc2)CC1)C(C)=O (centres undefined) | 0.98 | IC50 (Substance-P receptor [2]): 16 nM; IC50 (Substance-P receptor [4]): 0.88 nM
28 | CCN(Cc1ccccc1OC)CC(Cc1c[nH]c2ccccc12)NC(=O)CN1CCN(c2ccccc2)CC1 (centres undefined) | 85 | –
29 | COc1ccccc1CN[C@H]1C2CCN(CC2)[C@H]1C(c1ccccc1)c1ccccc1 [CP-96345] | – | Kb (Substance-K receptor): 50100 nM; Ki (U-373 MG (Homo sapiens)): 4 nM; Ki (U11 MG): 5.2 nM; Kb (Neuromedin-K receptor): 2510 nM
30 | COc1ccccc1CN(C[C@@H](Cc1c[nH]c2ccccc12)NC(=O)CN1CCC(N2CCCCC2)CC1)C(C)=O [LANEPITANT] | – | Kb (Substance-K receptor): 20000 nM; Ki (U-373 MG (Homo sapiens)): 5.5 nM; Ki (U11 MG): 1.3 nM; Kb (Neuromedin-K receptor): 20000 nM

More lines, main results first:

Row | IC50 (Substance-P receptor [1]) [nM] | Compound | other results
31 | 2.73 | COc1ccccc1CN(CC(Cc1cccc2ccccc12)NC(=O)CN1CCN(c2ccccc2)CC1)C(C)=O (centres undefined) | –
32 | 51 | COc1ccccc1CNCC(Cc1c[nH]c2ccccc12)NC(=O)CN1CCN(c2ccccc2)CC1 (centres undefined) | –
33 | 21.9 | CC(=O)N(CC1CCCCC1)CC(Cc1c[nH]c2ccccc12)NC(=O)CN1CCN(c2ccccc2)CC1 (centres undefined) | –
34 | 474 | COc1ccccc1CN(CC(NC(=O)CN1CCN(c2ccccc2)CC1)c1ccccc1)C(C)=O (centres undefined) | –
35 | 0.34 | COc1ccccc1CN(CC(Cc1c[nH]c2ccccc12)NC(=O)CN1CCN(C2CCCCC2)CC1)C(C)=O (centres undefined) | –
36 | 3.2 | CC(=O)N(Cc1ccccc1C)CC(Cc1c[nH]c2ccccc12)NC(=O)CN1CCN(c2ccccc2)CC1 (centres undefined) | –
37 | 80.9 | COc1ccccc1CN(C[C@H](Cc1c[nH]c2ccccc12)NC(=O)CN1CCN(C2CCCCC2)CC1)C(C)=O | –
38 | 338 | COc1ccccc1CN(CC(NC(=O)CN1CCN(c2ccccc2)CC1)c1ccc(Cl)c(Cl)c1)C(C)=O (centres undefined) | –
39 | 1.9 | CC(=O)N(Cc1ccccc1Cl)CC(Cc1c[nH]c2ccccc12)NC(=O)CN1CCN(c2ccccc2)CC1 (centres undefined) | –
40 | 5.5 | CCOC(=O)N(Cc1ccccc1OC)CC(Cc1c[nH]c2ccccc12)NC(=O)CN1CCN(c2ccccc2)CC1 (centres undefined) | –
41 | > 5000 | CC(=O)N(C)CC(Cc1c[nH]c2ccccc12)NC(=O)CN1CCN(c2ccccc2)CC1 (centres undefined) | –
42 | 2 | COc1ccccc1CN(CC(Cc1c[nH]c2ccccc12)NC(=O)CN1CCN(c2ccccc2)CC1)C(=O)c1ccccc1 (centres undefined) | –
43 | 2.8 | COc1ccccc1CN(CC(Cc1c[nH]c2ccccc12)NC(=O)CN1CCC(N(C)C)CC1)C(C)=O (centres undefined) | –
44 | 126 | CC(=O)N(CCc1ccccc1)CC(Cc1c[nH]c2ccccc12)NC(=O)CN1CCN(c2ccccc2)CC1 (centres undefined) | –
45 | 0.8 | COc1ccccc1CN(C=O)CC(Cc1c[nH]c2ccccc12)NC(=O)CN1CCN(c2ccccc2)CC1 (centres undefined) | –
46 | 27.4 | COc1ccccc1CN(CC(CC1CNc2ccccc21)NC(=O)CN1CCN(c2ccccc2)CC1)C(C)=O (centres undefined) | –
47 | 5.3 | COc1ccccc1CN(CC(Cc1c[nH]c2ccccc12)NC(=O)CN1CCN(C)CC1)C(C)=O (centres undefined) | –
48 | 0.18 | CC(=O)N(Cc1ccccc1Cl)CC(Cc1c[nH]c2ccccc12)NC(=O)CN1CCC(N2CCCCC2)CC1 (centres undefined) | –
